Format in all cases: functional
Assay [1] relates to Candida albicans. Nature of the assay: Antifungal activity against Candida albicans ATCC 90028 at 0.25 ug/ml after 48 hrs relative to control. The method, boiled down:
(§1)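 Fluconazole (water stock, diluted in RPMI 1640) tested by CLSI M27-A3 broth microdilution against C. albicans ATCC 90028. Inoculum 1.8×10^3 cells/mL in RPMI 1640 buffered with MOPS, pH 7.0. Incubation at 35°C without agitation, read at 18 and 48 h. Growth by OD405 and visually; inhibition % calculated against solvent growth-control wells after subtracting sterility-control wells.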

The test system of assay [2] is Candida albicans. In words: Antifungal activity against Candida albicans ATCC 90028 at 16 ug/ml after 48 hrs relative to control. The method, boiled down: (§2)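 Planktonic broth microdilution per M27-A3 in MOPS-buffered RPMI 1640 (pH 7.0), final inoculum 1.8×10^3 cells/mL, compounds 0.0313–16 µg/mL from 1600 µg/mL stocks in ethanol or DMSO. Incubated at 35°C without agitation; OD405 read at 18 and 48 h. % inhibition was derived from test, sterility (no inoculum) and solvent growth-control wells. Amphotericin B at 0.5 µg/mL served as the 100% control.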

The subject of assay [3] is Candida albicans. In words: Antifungal activity against Candida albicans ATCC 90028 at 8 ug/ml after 48 hrs relative to control. The method in brief: as §2
For assay [4], the system named is Candida albicans. Nature of the assay: Antifungal activity against Candida albicans ATCC 90028 at 0.125 ug/ml after 18 hrs relative to control. The method in brief: as §2
Assay [5] has as its system Candida albicans. Nature of the assay: Fungicidal activity against Candida albicans ATCC 90028 at 16 ug/ml after 48 hrs by M27-A3 microdilution method. The method in brief: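 After 48 h at 35°C in M27-A3 microdilution plates (compound at 16 µg/mL), 50 µL aliquots from treated and solvent-control wells were diluted 10^4 in PBS and plated on drug-free Sabouraud dextrose agar, then incubated 48 h at 35°C. Reduction R = lg CFU/mL control − lg CFU/mL treated; R ≥ 3 defined as fungicidal.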
(Dilution methods test growth across graded concentrations, often in twofold steps.)

Assay [6] deals with Candida albicans. Nature of the assay: Antifungal activity against Candida albicans ATCC 90028 at 8 ug/ml after 18 hrs relative to control. The method in brief: as §2
In assay [7] the test system is Candida albicans. Nature of the assay: Antifungal activity against Candida albicans ATCC 90028 at 0.0313 ug/ml after 18 hrs relative to control.
For assay [8], the system named is Candida albicans. In words: Antifungal activity against Candida albicans ATCC 90028 at 0.5 ug/ml after 18 hrs relative to control. The method in brief:
as §2

In assay [9] the test system is Candida albicans. Nature of the assay: Antifungal activity against Candida albicans ATCC 90028 at 0.5 ug/ml after 48 hrs relative to control. The method in brief:
as §2

Assay [10] has as its system Candida albicans. Nature of the assay: Antifungal activity against Candida albicans ATCC 90028 at 4 ug/ml after 18 hrs relative to control. The method in brief: as §2
Assay [11] concerns Candida albicans. Nature of the assay: Antifungal activity against Candida albicans ATCC 90028 at 0.0625 ug/ml after 48 hrs relative to control. The method in brief: as §2
The test system of assay [12] is Candida albicans. In words: Antifungal activity against Candida albicans ATCC 90028 at 2 ug/ml after 48 hrs relative to control. The method, boiled down:
as §2

For assay [13], the system named is Candida albicans. Nature of the assay: Antifungal activity against Candida albicans ATCC 90028 at 2 ug/ml after 18 hrs relative to control. The method in brief:
as §2

The test system of assay [14] is Candida albicans. Nature of the assay: Antifungal activity against Candida albicans ATCC 90028 at 4 ug/ml after 48 hrs relative to control. The method, boiled down: as §2
The test system of assay [15] is Candida albicans. In words: Antifungal activity against Candida albicans ATCC 90028 at 1 ug/ml after 48 hrs relative to control. The method in brief:
as §2

For assay [16], the system named is Candida albicans. Nature of the assay: Antifungal activity against Candida albicans ATCC 90028 at 1 ug/ml after 18 hrs relative to control. The method, boiled down:
as §2

Assay [17] concerns Candida albicans. Nature of the assay: Antifungal activity against Candida albicans ATCC 90028 at 0.125 ug/ml after 48 hrs relative to control. The method in brief: as §2
Assay [18] relates to Candida albicans. Nature of the assay: Antifungal activity against Candida albicans ATCC 90028 at 0.25 ug/ml after 18 hrs relative to control. The method in brief:
as §1

The subject of assay [19] is Candida albicans. In words: Antifungal activity against Candida albicans ATCC 90028 at 16 ug/ml after 18 hrs relative to control. The method, boiled down: as §2
Assay [20] has as its system Candida albicans. In words: Antifungal activity against Candida albicans ATCC 90028 at 0.0313 ug/ml after 48 hrs relative to control.
The test system of assay [21] is Candida albicans. In words: Antifungal activity against Candida albicans ATCC 90028 at 0.0625 ug/ml after 18 hrs relative to control.

Regarding `ClCCCn1nnc(-c2ccc(Cl)cc2)n1`, the Activity came out at 99.04% in the assay on Candida albicans [1]; 98.74% in the assay on Candida albicans [2]; 98.75% with Candida albicans [3]; 99.94% in the assay with Candida albicans [4]; 0.26 log10CFU/ml in the assay with Candida albicans [5]; 98.47% in the assay with Candida albicans [6]. Further, the Activity in the assay with Candida albicans [7] is 96.23%; in the assay with Candida albicans [8], 96.41%; in the assay on Candida albicans [9], 98.74%; with Candida albicans [10], 99.02%; in the assay with Candida albicans [11], 98.83%; in the assay with Candida albicans [12] it was 99.24%. Moreover, the Activity stood at 99.22% in the assay on Candida albicans [13]; 98.93% in the assay with Candida albicans [14]; 99.1% with Candida albicans [15]; 91.33% with Candida albicans [16]; 98.9% in the assay with Candida albicans [17]; 99.99% with Candida albicans [18]. In addition, the Activity worked out at 100% in the assay on Candida albicans [19], 99% in the assay with Candida albicans [20] and 99.94% in the assay on Candida albicans [21].
`CCOC(=O)CCn1nnc(-c2ccccc2Cl)n1`: the Activity worked out at 99.09% in the assay with Candida albicans [1]; 98.83% in the assay with Candida albicans [2]; 98.84% with Candida albicans [3]; 99.97% with Candida albicans [4]; 0.19 log10CFU/ml in the assay on Candida albicans [5]; 99.23% in the assay on Candida albicans [6]. The Activity is listed as 97.51% in the assay with Candida albicans [7]; 96.86% in the assay on Candida albicans [8]; 98.84% in the assay with Candida albicans [9]; 100% in the assay with Candida albicans [10]; 98.78% in the assay with Candida albicans [11]; 99.41% with Candida albicans [12]. In addition, the Activity in the assay on Candida albicans [13] came out at 99.98%; in the assay with Candida albicans [14], 99.05%; in the assay on Candida albicans [15], 98.86%; in the assay on Candida albicans [16], 99.38%; with Candida albicans [17] it was 98.82%; in the assay on Candida albicans [18], 99.86%. Besides, the Activity turned out to be 100% in the assay with Candida albicans [19], 99.27% with Candida albicans [20] and 99.86% in the assay with Candida albicans [21].
On to `CCOC(=O)CCn1nnnc1-c1ccc(C)cc1`, for which the Activity in the assay on Candida albicans [1] is listed as 98.72%; with Candida albicans [2], 98.82%; in the assay on Candida albicans [3], 98.86%; with Candida albicans [4] it was 99.61%; in the assay on Candida albicans [5] it was -0.54 log10CFU/ml; in the assay on Candida albicans [6], 98.51%. For the same compound, the Activity in the assay with Candida albicans [7] came out at 99.74%; in the assay on Candida albicans [8] it was 98.88%; in the assay with Candida albicans [9] it was 99.08%; in the assay with Candida albicans [10], 99.94%; in the assay on Candida albicans [11], 99.11%; in the assay with Candida albicans [12], 97.05%. The Activity in the assay with Candida albicans [13] is on record as 89.93%; in the assay on Candida albicans [14], 99.01%; in the assay on Candida albicans [15] it was 99.04%; in the assay on Candida albicans [16] it was 98.46%; in the assay with Candida albicans [17], 98.94%; in the assay on Candida albicans [18] it was 95.87%. In addition, the Activity in the assay on Candida albicans [19] was found to be 98.97%; with Candida albicans [20] it was 99.34%; with Candida albicans [21], 99.59%.
Take `ClCCCn1nnnc1-c1ccccc1`: the Activity with Candida albicans [1] is 98.19%; with Candida albicans [2], 99.05%; with Candida albicans [3] it was 98.81%; in the assay on Candida albicans [4], 98.12%; with Candida albicans [5] it was -0.18 log10CFU/ml; with Candida albicans [6], 98.57%. Further, the Activity in the assay with Candida albicans [7] is 99.65%; in the assay on Candida albicans [8], 97.53%; with Candida albicans [9], 98.82%; in the assay on Candida albicans [10] it was 98.66%; in the assay on Candida albicans [11], 99.12%; in the assay on Candida albicans [12], 97.23%. In addition, the Activity in the assay on Candida albicans [13] is listed as 95.82%; in the assay with Candida albicans [14], 98.9%; in the assay with Candida albicans [15], 98.8%; in the assay on Candida albicans [16] it was 96.69%; with Candida albicans [17] it was 99.16%; with Candida albicans [18] it was 94.68%. The Activity is 98.95% in the assay on Candida albicans [19], 99.02% in the assay with Candida albicans [20] and 99.45% in the assay with Candida albicans [21].

The values are drawn from ChEMBL document CHEMBL4145471, “New 1,5 and 2,5-disubstituted tetrazoles-dependent activity towards surface barrier of Candida albicans” (Eur J Med Chem, 2018).
